Results on 22 compounds are retold here after PMC9042899 (RSC Advances, 2021).

Chain of CIAP (calf intestinal alkaline phosphatase) (P19111 20-506 limits assumed): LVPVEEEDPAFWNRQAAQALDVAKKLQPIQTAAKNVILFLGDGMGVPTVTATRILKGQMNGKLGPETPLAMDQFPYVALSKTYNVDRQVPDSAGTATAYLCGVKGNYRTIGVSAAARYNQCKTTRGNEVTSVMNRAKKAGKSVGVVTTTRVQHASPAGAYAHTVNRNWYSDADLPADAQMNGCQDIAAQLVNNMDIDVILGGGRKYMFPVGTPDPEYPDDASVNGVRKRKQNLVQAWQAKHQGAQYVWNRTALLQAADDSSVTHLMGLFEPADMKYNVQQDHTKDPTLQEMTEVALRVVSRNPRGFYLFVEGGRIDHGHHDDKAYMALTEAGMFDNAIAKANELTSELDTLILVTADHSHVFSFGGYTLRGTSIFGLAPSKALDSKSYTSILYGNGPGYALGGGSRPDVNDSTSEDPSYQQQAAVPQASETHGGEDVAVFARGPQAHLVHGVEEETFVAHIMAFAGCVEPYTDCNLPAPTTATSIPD

The first experiment concerns the target CIAP (calf intestinal alkaline phosphatase) (Bos taurus, UniProt P19111). As to the kind of experiment: Alkaline phosphatase. It counts as biochemical. The note with it: Alkaline phosphatase IC50 ± SEM, CIAP, substrate p-NPP, pH 9.5, 37 °C; mean ± SEM; NA = No activity.
`COc1cc(C=CC(=O)c2cc(Cl)cc([N+](=O)[O-])c2O)ccc1OCc1ccccc1` [Compound 11, 3-(4-(Benzyloxy)-3-methoxyphenyl)-1-(5-chloro-2-hydroxy-3-nitrophenyl)prop-2-en-1-one]: half-maximal inhibition (IC50) was put at 9.56 ± 0.263 µM.
Still for that read-out and setting: as for `CCCOc1ccc(C=C2Oc3cc(Cl)cc([N+](=O)[O-])c3C2=O)cc1OC` [Compound 21, 6-Chloro-2-(3-methoxy-4-propoxybenzylidene)-4-nitrobenzofuran-3(2H)-one], the figure is 2.33 ± 0.059 µM; as for `O=C(C=Cc1cccs1)c1cc(Cl)cc([N+](=O)[O-])c1O` [Compound 9, 1-(5-Chloro-2-hydroxy-3-nitrophenyl)-3-(thiophen-2-yl)prop-2-en-1-one], 8.45 ± 0.245 µM.
The same measure, in the same setting: in the case of `O=C1C(=Cc2ccc(C(F)(F)F)cc2)Oc2cc(Br)cc(Br)c21` [Compound 13, 4,6-Dibromo-2-(4-(trifluoromethyl)benzylidene)benzofuran-3(2H)-one] it was 5.79 ± 0.081 µM; in that of `O=C1C(=Cc2ccc(F)cc2)Oc2cc(Cl)cc([N+](=O)[O-])c21` [Compound 17, 6-Chloro-2-(4-fluorobenzylidene)-4-nitrobenzofuran-3(2H)-one], 4.88 ± 0.086 µM; in that of `Cc1ccc(C=C2Oc3cc(Cl)cc([N+](=O)[O-])c3C2=O)c(C)c1` [Compound 18, 6-Chloro-2-(2,4-dimethylbenzylidene)-4-nitrobenzofuran-3(2H)-one], 1.15 ± 0.043 µM.
The same measure, in the same setting: in the case of `O=C1C(=Cc2ccc(Cl)cc2)Oc2cc(Cl)cc([N+](=O)[O-])c21` [Compound 16, 6-Chloro-2-(4-chlorobenzylidene)-4-nitrobenzofuran-3(2H)-one] it was 2.13 ± 0.034 µM; in that of `COc1cc(C=C2Oc3cc(Cl)cc([N+](=O)[O-])c3C2=O)ccc1OCc1ccccc1` [Compound 22, 2-(4-(Benzyloxy)-3-methoxybenzylidene)-6-chloro-4-nitrobenzofuran-3(2H)-one], 5.54 ± 0.079 µM; in that of `O=C(C=Cc1ccc(F)cc1)c1cc(Cl)cc([N+](=O)[O-])c1O` [Compound 5, 1-(5-Chloro-2-hydroxy-3-nitrophenyl)-3-(4-fluorophenyl)prop-2-en-1-one], 7.55 ± 0.265 µM.
Turning to `O=C1C(=Cc2ccc(Cl)cc2)Oc2cc(Br)cc(Br)c21` [Compound 12, 4,6-Dibromo-2-(4-chlorobenzylidene)benzofuran-3(2H)-one], it took 2.16 ± 0.048 µM to reach half-maximal inhibition (IC50).
On the same count and under the same terms, as for `O=C1C(=Cc2ccco2)Oc2cc(Br)cc(Br)c21` [Compound 14, 4,6-Dibromo-2-(furan-2-ylmethylene)benzofuran-3(2H)-one], the figure is 4.66 ± 0.051 µM.
For the compound `COc1ccc(C=CC(=O)c2cc(Cl)cc([N+](=O)[O-])c2O)cc1` [Compound 4, 1-(5-Chloro-2-hydroxy-3-nitrophenyl)-3-(4-methoxyphenyl)prop-2-en-1-one], half-maximal inhibition (IC50) was put at 3.14 ± 0.176 µM. The IC50 values of the last two compounds are within 1.5-fold of each other.
Still for that read-out and setting: in the case of `CN(C)c1ccc(C=CC(=O)c2cc(Cl)cc([N+](=O)[O-])c2O)cc1` [Compound 6, 1-(5-Chloro-2-hydroxy-3-nitrophenyl)-3-(4-(dimethylamino)phenyl)prop-2-en-1-one] it was 3.02 ± 0.087 µM; in that of `COc1ccc(C=C2Oc3cc(Cl)cc([N+](=O)[O-])c3C2=O)cc1` [Compound 20, 6-Chloro-2-(4-methoxybenzylidene)-4-nitrobenzofuran-3(2H)-one], 1.05 ± 0.029 µM; in that of `O=C(C=Cc1ccc(Cl)cc1)c1cc(Br)cc(Br)c1O` [Compound 2, 3-(4-Chlorophenyl)-1-(3,5-dibromo-2-hydroxyphenyl)prop-2-en-1-one], 6.23 ± 0.098 µM.
As for `Cc1ccc(C=CC(=O)c2cc(Cl)cc([N+](=O)[O-])c2O)c(C)c1` [Compound 8, 1-(5-Chloro-2-hydroxy-3-nitrophenyl)-3-(2,4-dimethylphenyl)prop-2-en-1-one], the IC50 (in general, the point on the concentration scale where inhibition reaches its midpoint) came out at 12.6 ± 0.298 µM.
On the same count and under the same terms, in the case of `O=C(C=Cc1ccco1)c1cc(Br)cc(Br)c1O` [Compound 1, 1-(3,5-Dibromo-2-hydroxyphenyl)-3-(furan-2-yl)prop-2-en-1-one] it was 4.31 ± 0.154 µM; in that of `CN(C)c1ccc(C=C2Oc3cc(Cl)cc([N+](=O)[O-])c3C2=O)cc1` [Compound 15, 6-Chloro-2-(4-(dimethylamino)benzylidene)-4-nitrobenzofuran-3(2H)-one], 2.15 ± 0.056 µM.
As for `O=C1C(=Cc2cccs2)Oc2cc(Cl)cc([N+](=O)[O-])c21` [Compound 19, 6-Chloro-4-nitro-2-(thiophen-2-ylmethylene)benzofuran-3(2H)-one], half-maximal inhibition (IC50) was put at 5.88 ± 0.083 µM.
Same read-out and setting: as for `CCCOc1ccc(C=CC(=O)c2cc(Cl)cc([N+](=O)[O-])c2O)cc1OC` [Compound 10, 1-(5-Chloro-2-hydroxy-3-nitrophenyl)-3-(3-methoxy-4-propoxyphenyl)prop-2-en-1-one], the figure is 6.97 ± 0.097 µM.

The same experiment, now with this note: ratio of IC50 values vs standard KH2PO4.
As to `COc1ccc(C=C2Oc3cc(Cl)cc([N+](=O)[O-])c3C2=O)cc1` [Compound 20, 6-Chloro-2-(4-methoxybenzylidene)-4-nitrobenzofuran-3(2H)-one], the “fold higher inhibition compared to KH2PO4” value is roughly 2.6 fold.

A further experiment has as its system alkaline phosphatase. As to the kind of experiment: Enzyme inhibition kinetic study. It counts as biochemical. The note with it: inhibitor 0.00, 1.15, 2.30, 4.60 and 9.20 μM; substrate p-NPP. The gist of the method:
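Enzyme, buffer and pre-incubation were as in the AP inhibition assay. p-NPP was used at 10, 5, 2.5, […] and 0.625 mM. Maximum initial velocities came from the linear part of absorbance over up to 10 min. Inhibition type was assigned from Lineweaver–Burk plots of 1/V vs. 1/[S].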
Turning to `COc1ccc(C=C2Oc3cc(Cl)cc([N+](=O)[O-])c3C2=O)cc1` [Compound 20, 6-Chloro-2-(4-methoxybenzylidene)-4-nitrobenzofuran-3(2H)-one], the “type of enzyme inhibition (Lineweaver–Burk plot)” value was “non-competitive”.

In the next experiment the target is AP.
Test: not given
Particulars: traditional AP inhibitors; ref 34g; cited from earlier work.
On to `Cn1c(=O)c2[nH]cnc2n(C)c1=O` [theophylline], for which the inhibition constant (Ki) – broadly, the equilibrium dissociation constant of an inhibitor or competing ligand from its target – is 82 µM.
In the case of `c1ccc([C@H]2CN3CCSC3=N2)cc1` [levamisole], the Ki is 16 µM.
